The source made the active and inactive calls. The rule behind the calls is not given here. Where a SMILES comes first, the peptide text is derived from it. Bridges are numbered along the chain shown (N, C = ends). [ ]: non-standard residue; d: D form. Pro(3S-OH) = O=C(O)[C@H]1NCC[C@@H]1O; Cha = N[C@@H](CC1CCCCC1)C(=O)O; pGlu = O=C1CC[C@@H](C(=O)O)N1
biological target: Sodium-dependent noradrenaline transporter (Homo sapiens, UniProt P23975); experiment: Displacement of [3H]nisoxetine from human NET expressed in COS7 cells; type: cell-based; details: COS-7
Summary of the method: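 Membranes from COS-7 cells transfected with human NET were incubated with [3H]nisoxetine (4.3 nM) with or without peptide (1 nM to 100 μM, triplicate) for 1 h at RT. Filter-retained radioactivity was counted by liquid scintillation, and values are given as pIC50. Data are means of 2–5 experiments in triplicate; peptide concentration was set by calibrated HPLC at 214 nm.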

Chain of Sodium-dependent noradrenaline transporter (P23975 whole entry): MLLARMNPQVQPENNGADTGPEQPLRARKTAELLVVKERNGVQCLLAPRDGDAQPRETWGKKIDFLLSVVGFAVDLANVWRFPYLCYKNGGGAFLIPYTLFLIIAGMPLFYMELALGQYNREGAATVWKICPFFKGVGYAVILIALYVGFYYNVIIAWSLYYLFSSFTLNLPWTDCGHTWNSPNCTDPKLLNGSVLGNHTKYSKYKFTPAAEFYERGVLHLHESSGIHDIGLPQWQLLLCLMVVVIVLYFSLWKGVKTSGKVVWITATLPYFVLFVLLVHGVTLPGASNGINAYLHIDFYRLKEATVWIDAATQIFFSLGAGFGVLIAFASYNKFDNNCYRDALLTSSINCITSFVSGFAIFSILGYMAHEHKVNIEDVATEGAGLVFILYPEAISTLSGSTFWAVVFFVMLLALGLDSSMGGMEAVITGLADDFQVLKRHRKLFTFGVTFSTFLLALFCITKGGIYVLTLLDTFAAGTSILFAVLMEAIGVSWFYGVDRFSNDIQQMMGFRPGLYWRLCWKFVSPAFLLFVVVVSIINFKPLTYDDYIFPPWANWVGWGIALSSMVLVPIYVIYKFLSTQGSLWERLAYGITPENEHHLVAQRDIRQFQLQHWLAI

**Q.** For `CC(C)C[C@@H]1NC(=O)[C@H](CCCCN)NC(=O)[C@H](Cc2ccc(O)cc2)NC(=O)CNC(=O)[C@@H]2CSSC[C@H](NC1=O)C(=O)N[C@@H](Cc1cnc[nH]1)C(=O)N1CC[C@H](O)[C@H]1C(=O)N[C@@H](C(=O)O)CSSC[C@@H](NC(=O)[C@@H](NC(=O)CNC(=O)[C@@H]1CCC(=O)N1)C(C)C)C(=O)N2`, which Activity is on record?
**A.** Its Activity is “Active”.

**Q.** With `CC(C)[C@H](NC(=O)CNC(=O)[C@@H]1CCC(=O)N1)C(=O)N[C@H]1CSSC[C@@H](C(=O)O)NC(=O)[C@@H]2[C@@H](O)CCN2C(=O)[C@H](Cc2cnc[nH]2)NC(=O)[C@@H]2CSSC[C@H](NC1=O)C(=O)NCC(=O)N[C@@H](Cc1ccc(O)cc1)C(=O)N[C@@H](CCCCN)C(=O)N[C@@H](C1CCCCC1)C(=O)N2` as the molecule, how does the Activity read?
**A.** The Activity was “Active”.

**Q.** How did the Activity turn out when `CC(C)C[C@@H]1NC(=O)[C@H](CCCCN)NC(=O)[C@H](Cc2ccc(O)cc2)NC(=O)CNC(=O)[C@@H]2CSSC[C@H](NC1=O)C(=O)N[C@@H](CCCNC(=N)N)C(=O)N1CC[C@H](O)[C@H]1C(=O)N[C@H](C(=O)O)CSSC[C@H](NC(=O)[C@@H](NC(=O)CNC(=O)[C@@H]1CCC(=O)N1)C(C)C)C(=O)N2` was run?
**A.** Its Activity is “Active”.

**Q.** Which Activity does the source give for `CC(C)C[C@@H]1NC(=O)CNC(=O)[C@@H]2CSSC[C@H](NC(=O)[C@H](CC(C)C)NC(=O)[C@H](CCCCN)NC1=O)C(=O)N[C@@H](Cc1cnc[nH]1)C(=O)N1CC[C@H](O)[C@H]1C(=O)N[C@H](C(=O)O)CSSC[C@H](NC(=O)[C@@H](NC(=O)CNC(=O)[C@@H]1CCC(=O)N1)C(C)C)C(=O)N2` ([pGlu]GVCCGLKLCH[Pro(3S-OH)]C-OH; disulfide 4-13, 5-10) here?
**A.** Its Activity is “inactive”.

**Q.** For `COc1ccc(C[C@@H]2NC(=O)CNC(=O)[C@@H]3CSSC[C@H](NC(=O)[C@H](CC4CCCCC4)NC(=O)[C@H](CCCCN)NC(=O)[C@H](Cc4ccc(O)cc4)NC2=O)C(=O)N[C@@H](Cc2c[nH]c4ccccc24)C(=O)N2CC[C@H](O)[C@H]2C(=O)N[C@H](C(=O)O)CSSC[C@H](NC(=O)[C@@H](NC(=O)CNC(=O)[C@@H]2CCC(=O)N2)C(C)C)C(=O)N3)cc1` ([pGlu]GVCCGY(Me)YK[Cha]CW[Pro(3S-OH)]C-OH; disulfide 4-14, 5-11), which Activity is on record?
**A.** Its Activity is “Active”.

**Q.** `CC(C)C[C@@H]1NC(=O)[C@H](CCCCN)NC(=O)[C@@H](Cc2ccc(O)cc2)NC(=O)CNC(=O)[C@@H]2CSSC[C@H](NC1=O)C(=O)N[C@@H](Cc1cnc[nH]1)C(=O)N1CC[C@H](O)[C@H]1C(=O)N[C@H](C(=O)O)CSSC[C@H](NC(=O)[C@@H](NC(=O)CNC(=O)[C@@H]1CCC(=O)N1)C(C)C)C(=O)N2` was tested. Which Activity did it give?
**A.** Its Activity is “inactive”.

**Q.** `CC(C)C[C@@H]1NC(=O)[C@H](CCCCN)NC(=O)[C@H](Cc2ccc(O)cc2)NC(=O)CNC(=O)[C@@H]2CSSC[C@H](NC1=O)C(=O)N[C@@H](Cc1cccnc1)C(=O)N1CC[C@H](O)[C@H]1C(=O)N[C@H](C(=O)O)CSSC[C@H](NC(=O)[C@@H](NC(=O)CNC(=O)[C@@H]1CCC(=O)N1)C(C)C)C(=O)N2` was tested. Which Activity did it give?
**A.** The Activity was “Active”.

**Q.** Which Activity does the source give for `CC(C)C[C@@H]1NC(=O)[C@H](CCCCN)NC(=O)[C@H](Cc2ccc(O)cc2)NC(=O)CNC(=O)[C@@H]2CSSC[C@H](NC1=O)C(=O)N[C@@H](Cc1cnc[nH]1)C(=O)N[C@H](CC(=O)O)C(=O)N[C@H](C(=O)O)CSSC[C@H](NC(=O)[C@@H](NC(=O)CNC(=O)[C@@H]1CCC(=O)N1)C(C)C)C(=O)N2` here?
**A.** The Activity was “inactive”.

**Q.** Which Activity does the source give for `CC(C)C[C@@H]1NC(=O)[C@H](CCCCN)NC(=O)[C@H](Cc2ccc(O)cc2)NC(=O)CNC(=O)[C@@H]2CSSC[C@H](NC1=O)C(=O)N[C@@H](Cc1ccccc1)C(=O)N1CC[C@H](O)[C@H]1C(=O)N[C@H](C(=O)O)CSSC[C@H](NC(=O)[C@@H](NC(=O)CNC(=O)[C@@H]1CCC(=O)N1)C(C)C)C(=O)N2` ([pGlu]GVCCGYKLCF[Pro(3S-OH)]C-OH; disulfide 4-13, 5-10) here?
**A.** Its Activity is “Active”.

**Q.** With `COc1ccc(C[C@@H]2NC(=O)CNC(=O)[C@@H]3CSSC[C@H](NC(=O)[C@H](CC(C)C)NC(=O)[C@H](CCCCN)NC2=O)C(=O)N[C@@H](Cc2cnc[nH]2)C(=O)N2CC[C@H](O)[C@H]2C(=O)N[C@H](C(=O)O)CSSC[C@H](NC(=O)[C@@H](NC(=O)CNC(=O)[C@@H]2CCC(=O)N2)C(C)C)C(=O)N3)c(OC)c1` as the molecule, how does the Activity read?
**A.** Its Activity is “inactive”.

Source: ChEMBL document CHEMBL1154792, “chi-Conopeptide pharmacophore development: toward a novel class of norepinephrine transporter inhibitor (Xen2174) for pain” (J Med Chem, 2009)
